# Laboratory results: publication PMC4174992 (The Journal of Physical Chemistry. B, 2014)
# Read-outs that look alike come from different tables or passages of the source.
# How the values were obtained:
# [1] = cited from earlier work
# [2] = tested on: embryonic rat hippocampal neurons; details: Busciglio and co-workers; cited from earlier work
# [3] = Ion-mobility mass spectrometry; type: physicochemical; details: IM-MS, 200 μM in water
# Atomic force microscopy = type: physicochemical
# Outline: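 Samples were N-acetyl/C-amide peptides at 200 μM in water, with no buffer, to slow aggregation and limit charge screening. Peptide stocks were made in filtered deionized water, flash-frozen and kept at −80 °C. AFM height images were taken at 1 Hz with 512 × 512 points, fibrils masked and first-order flattened. Each fibril or granular-aggregate height and length is the mean of 20 measurements.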
substance,measurement,setting,value
NFLVHSS,aggregation strength (class 6 steric zipper),[1]; PDB ID 3FTH,weakly aggregating
Aβ(1–40): full length Aβ isoform,result compared with Aβ(25–35) effect on neurons,[2],similar
YVVFV,aggregation strength (class 6 steric zipper),[1]; PDB 4OLR / 4ONK,weakly aggregating
"Ac-Aβ(25–35)-NH2: amphipathic amyloid-β fragment containing the hydrophobic hexapeptide GAIIGL (Ac-GSNKGAIIGLM-NH2; UniProt P05067 696-706, looked up, fragment)",largest oligomers observed,[3]; heteroligomers from 1:1 mixture,hexamers and nonamers
same,onset of cross-section deviation from isotropic oligomer model,[3]; indicates extended oligomers,starting at the trimer stage
same,aggregates observed by AFM (1 week),"Atomic force microscopy; 1 week incubated, 200 μM in water, mixture at 1:1",abundant fibrillar aggregates
same,time to fibrillar aggregates,"Atomic force microscopy; fresh peptide, in water",within an hour
YVVFL,aggregation strength (class 6 steric zipper),[1]; PDB 4OLR / 4ONK,weakly aggregating
